Among the data in ChEMBL document CHEMBL1137649, “Mupirocin-resistant, methicillin-resistant Staphylococcus aureus strains in Canadian hospitals” (2007) are Activity, MIC and MIC90 values, retold here.

Holding throughout (assay type): functional
Assay [1] concerns Staphylococcus aureus. Briefly: Antimicrobial activity against mupirocin-resistant methicillin-resistant Staphylococcus aureus assessed as resistant rate by broth microdilution method. The procedure, abridged: (§1)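 Clinical MRSA isolates (4,980) from 32 Canadian hospitals, 1995–2004, confirmed by multiplex PCR for mecA and nuc. Susceptibility done by broth microdilution following CLSI guidelines. Inducible clindamycin resistance in macrolide-resistant isolates detected by standardized disk approximation test. Isolates grouped as high-level mupirocin-resistant or mupirocin-susceptible. Resistance rates expressed as percentage of isolates per group.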
On the technique in general: In broth dilution the organism is exposed to a series of concentrations in liquid medium.

Assay [2] relates to Staphylococcus aureus. The experiment in a line: Antimicrobial activity against mupirocin-susceptible methicillin-resistant Staphylococcus aureus assessed as resistant rate by broth microdilution method. Summed up:
as §1

The test system of assay [3] is Staphylococcus aureus. Briefly: Antimicrobial activity against mupirocin-susceptible methicillin-resistant Staphylococcus aureus by broth microdilution method. The procedure, abridged:
as §1

Assay [4] deals with Staphylococcus aureus. Briefly: Antimicrobial activity against mupirocin-resistant methicillin-resistant Staphylococcus aureus by broth microdilution method. Summed up:
as §1

Structures are written as SMILES. Values after ≈ are worked out from the molar mass of the structure shown.

As for `O=C(O)c1cn(C2CC2)c2cc(N3CCNCC3)c(F)cc2c1=O` [CIPROFLOXACIN], the values for the Activity in assay [1] and in assay [2] were 75% and 90%, respectively. In addition, the MIC – broadly, the lowest concentration found to suppress growth – in assay [3] is at most 4 µg/mL; in assay [4], at least 512 µg/mL. The MIC90 in assay [3] and in assay [4] was over 8 µg/mL throughout.
Regarding `CCC[C@@H]1C[C@@H](C(=O)N[C@@H]([C@H]2O[C@H](SC)[C@H](O)[C@@H](O)[C@H]2O)[C@H](C)Cl)N(C)C1` [CLINDAMYCIN], the Activity in assay [1] was 85%; in assay [2], 86%. In addition, the values for the minimum inhibitory concentration (MIC) in assay [3] and in assay [4] were at most 4 µg/mL and at least 512 µg/mL, respectively. In addition, the MIC90 in assay [3] and in assay [4] was over 8 µg/mL each time.
For the molecule `CC[C@H]1OC(=O)[C@H](C)[C@@H](O[C@H]2C[C@@](C)(OC)[C@@H](O)[C@H](C)O2)[C@H](C)[C@@H](O[C@@H]2O[C@H](C)C[C@H](N(C)C)[C@H]2O)[C@](C)(O)C[C@@H](C)C(=O)[C@H](C)[C@@H](O)[C@]1(C)O` [ERYTHROMYCIN], the figures for the Activity in assay [1] and in assay [2] were 86% and 94%, respectively. For the same molecule, the minimal inhibitory concentration (MIC) in assay [3] is at most 4 µg/mL; in assay [4], at least 512 µg/mL. Moreover, the MIC90 in assay [3] and in assay [4] was over 8 µg/mL each time.
Regarding `CC(=O)O[C@H]1C[C@@]2(C)[C@@H](C[C@@H](O)[C@H]3[C@@]4(C)CC[C@@H](O)[C@@H](C)[C@@H]4CC[C@@]32C)/C1=C(\CCC=C(C)C)C(=O)O` [FUSIDIC ACID], the Activity was 21% in assay [1] and 4% in assay [2]. The values for the minimal inhibitory concentration (MIC) in assay [3] and in assay [4] were at most 0.5 µg/mL and at least 512 µg/mL, respectively. For the same molecule, the MIC90 (as a rule, an inhibitory concentration at the 90% level, which refers to growth in some studies and to a panel of isolates in others) was 0.5 µg/mL (≈ 0.968 µM) in assay [3] and over 8 µg/mL in assay [4].
For `CC(=O)NC[C@H]1CN(c2ccc(N3CCOCC3)c(F)c2)C(=O)O1` [LINEZOLID], the Activity in assay [1] and in assay [2] was 0% throughout. Moreover, the minimal inhibitory concentration (MIC) in assay [3] was at most 4 µg/mL; in assay [4] it was at least 512 µg/mL. Besides, the values for the MIC90 in assay [3] and in assay [4] were 1 µg/mL (≈ 2.96 µM) and 2 µg/mL (≈ 5.93 µM), respectively.
Take `C/C(=C\C(=O)OCCCCCCCCC(=O)O)C[C@@H]1OC[C@H](C[C@@H]2O[C@H]2[C@@H](C)[C@H](C)O)[C@@H](O)[C@H]1O` [MUPIROCIN]: the figures for the Activity in assay [1] and in assay [2] were 100% and 0%, respectively. Moreover, the MIC in assay [3] is at most 4 µg/mL; in assay [4] it was at least 512 µg/mL. The MIC90 is 0.5 µg/mL (≈ 0.999 µM) in assay [3] and over 512 µg/mL in assay [4].
With `CO[C@H]1/C=C/O[C@@]2(C)Oc3c(C)c(O)c4c(O)c(c(/C=N/N5CCN(C)CC5)c(O)c4c3C2=O)NC(=O)/C(C)=C\C=C\[C@H](C)[C@H](O)[C@@H](C)[C@@H](O)[C@@H](C)[C@H](OC(C)=O)[C@@H]1C` [RIFAMPIN], the figures for the Activity in assay [1] and in assay [2] were 4% and 2%, respectively. In addition, the MIC was at most 4 µg/mL in assay [3] and at least 512 µg/mL in assay [4]. The MIC90 in assay [3] and in assay [4] was under 0.5 µg/mL throughout.
As for `CN(C)[C@@H]1C(O)=C(C(N)=O)C(=O)[C@@]2(O)C(O)=C3C(=O)c4c(O)cccc4[C@@](C)(O)[C@H]3C[C@@H]12` [TETRACYCLINE], the Activity is 7% in assay [1] and 23% in assay [2]. Moreover, the MIC in assay [3] is at most 4 µg/mL; in assay [4], at least 512 µg/mL. Further, the values for the MIC90 in assay [3] and in assay [4] were over 16 µg/mL and under 4 µg/mL, respectively.
Regarding `CN[C@H](CC(C)C)C(=O)N[C@H]1C(=O)N[C@@H](CC(N)=O)C(=O)N[C@H]2C(=O)N[C@H]3C(=O)N[C@H](C(=O)N[C@H](C(=O)O)c4cc(O)cc(O)c4-c4cc3ccc4O)[C@H](O)c3ccc(c(Cl)c3)Oc3cc2cc(c3O[C@@H]2O[C@H](CO)[C@@H](O)[C@H](O)[C@H]2O[C@H]2C[C@](C)(N)[C@H](O)[C@H](C)O2)Oc2ccc(cc2Cl)[C@H]1O` [VANCOMYCIN], the Activity in assay [1] and in assay [2] was 0% in each case. The results for the MIC in assay [3] and in assay [4] were at most 4 µg/mL and at least 512 µg/mL, respectively. Further, the MIC90 in assay [3] and in assay [4] was 1 µg/mL (≈ 0.69 µM) in each case.
